The values that follow come from PMC6847989 (International Journal of Nanomedicine, 2019).

Series [1] deals with RA-FLS. Nature of the series: Matrigel transwell invasion assay. It is filed as cell-based, human. The following applies: 320 μg/mL, 48 hrs. Summed up: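 Transwell inserts were coated with Matrigel diluted in cold serum-free medium (medium:Matrigel 5:1) and incubated overnight. RA-FLS (3×10³ cells/100 μL) in serum-free medium plus test compound (40–320 μg/mL) were placed above 10% FBS for 48 h at 37°C. Invaded cells were fixed in 4% paraformaldehyde, stained with crystal violet, and counted in 5 random fields; three independent replicates.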

The conditions of series [2]: cited from earlier work.
Another series relates to IL-6. Nature of the series: ELISA of IL-6 in serum and synovial homogenate supernatant of CIA rats. Format: in vivo, female Lewis rats. As to conditions: 10 mg/kg intragastrically daily, 21 days. Summed up:
(§1)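 Female Lewis rats; CIA from bovine type II collagen in complete Freund's adjuvant (400 μg collagen s.c.), boosted day 7 with incomplete adjuvant. Test compound in 0.5% CMC, 10 mg/kg intragastric daily, 21 days; n = 7, untreated CIA and healthy controls. Serum from canthus blood (300 × g, 10 min) and synovial homogenate supernatant (PBS, protease inhibitors) assayed by high-sensitivity ELISA; mean ± SD.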
A general note: In an ELISA, binding on a coated surface is turned into a signal by an enzyme label.

A short description of series [3]: In vivo pharmacokinetics, plasma concentration by HPLC. The arrangement: species or system female Lewis rats. The following applies: female, Lewis, rat, po, 10 mg/kg. An outline of the steps:
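Healthy female Lewis rats (150 ± 10 g, 6 weeks) received a single oral 10 mg/kg dose of test compound suspended in 0.5% sodium CMC in water. Heparinized blood was drawn at 10 and 30 min and at 1, 2, 3, 4, 6, 8, 12, 18 and 24 h. Plasma drug was measured by HPLC, and parameters were calculated from the concentration–time curve.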

Series [4] relates to RA-FLS. Nature of the series: MTS cell proliferation assay. It is filed as cell-based, human. As to conditions: 48 hr. Summed up: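 Primary RA-FLS were grown from explants of patients' synovial tissue in DMEM/20% FBS and used at passages 3–6. Cells were seeded at 3×10³ cells/100 μL and allowed to adhere overnight. They were exposed for 48 h to test compound at 40, 80, 160 or 320 μg/mL in 10% FBS high-glucose DMEM, alongside medium, PBS or blank-gel controls. After MTS for 2 h, absorbance was read at 490 nm, with six replicate wells per group.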
(Tetrazolium assays rely on reduction of a dye to a coloured formazan, in cell work by metabolically active cells.)

In series [5] the test system is collagen-induced arthritis (CIA) rats. Nature of the series: Histological evaluation of ankle joints of CIA rats. Format: in vivo, female Lewis rats. The following applies: 10 mg/kg intragastrically daily, 21 days. An outline of the steps:
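CIA was induced in female Lewis rats (150 ± 10 g, 6 weeks) by s.c. injection of bovine type II collagen emulsified in complete Freund's adjuvant (400 μg collagen), then boosted 7 days later with collagen in incomplete adjuvant. Oral test compound was given in 0.5% CMC for 21 days (n = 7). Right ankles were fixed, decalcified, paraffin-embedded, and stained with H&E and safranin O–fast green. Sections were given a Mankin score (5 grades) over multiple fields. Groups were compared by Mann–Whitney U or ANOVA.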

In the next series the test system is TNF-α. Nature of the series: ELISA of TNF-α in serum and synovial homogenate supernatant of CIA rats. Format: in vivo, female Lewis rats. The following applies: 10 mg/kg intragastrically daily, 21 days. Summed up: as §1
Series [6] relates to RA-FLS. Briefly: Transwell migration assay. It is filed as cell-based, human. As to conditions: 320 μg/mL, 48 hrs. An outline of the steps:
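RA-FLS (3×10³ cells/100 μL) in serum-free medium were placed in the upper chamber of 8-μm transwells with test compound (40–320 μg/mL). The lower chamber held 10% FBS as chemoattractant. After 48 h at 37°C, non-migrated cells were swabbed off. Underside cells were fixed in 4% paraformaldehyde for 30 min at room temperature, stained with 0.1% crystal violet, and counted in 5 random fields; three independent experiments.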

Series [7] can be described thus: In vitro drug release / dissolution in PBS buffer. Format: physicochemical. The following applies: PBS 150 mM, pH 7.4, 37°C, 72 hrs. Summed up:
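Release was by dialysis (3500 MWCO bag) into 20 mL PBS. Test powder (1.0 mg) was dispersed in 5 mL PBS at 37°C, or loaded hydrogel (250 μL) was placed in the bag. At set times 3 mL of outer buffer was withdrawn and replaced with fresh buffer. IGUR was quantified by UV absorbance at 309 nm.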

A further series deals with IL-1β. Briefly: ELISA of IL-1β in serum and synovial homogenate supernatant of CIA rats. Format: in vivo, female Lewis rats. As to conditions: 10 mg/kg intragastrically daily, 21 days. Summed up:
as §1

Series [8] has as its system collagen-induced arthritis (CIA) rats. Nature of the series: Therapeutic efficacy in collagen-induced arthritis. Format: in vivo, female Lewis rats. As to conditions: 10 mg/kg intragastrically daily. An outline of the steps:
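Female Lewis rats (150 ± 10 g, 6 weeks) given bovine type II collagen in complete Freund's adjuvant (400 μg collagen s.c.), reboosted day 7 with incomplete adjuvant. Test compound in 0.5% CMC, 10 mg/kg intragastric daily for 21 days; n = 7 per group, untreated CIA and healthy rats as controls. Every 3 days, two researchers record weight, ankle diameter and arthritis index (each paw 0–4, maximum 16).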

With `CS(=O)(=O)Nc1cc2occ(NC=O)c(=O)c2cc1Oc1ccccc1` [raw IGUR, Iguratimod], the “relative cell invasion ratio” value with RA-FLS [1] is reported as 44.59 ± 2.24%. Further, the “solubility in aqueous solvents” value in series [2] was “practically insoluble”. The “serum level of IL-6 vs CIA group” value with IL-6 was “significantly lower than those in the CIA group”. Further, in [3], the AUC(0-t) (in general, exposure summed from dosing to a finite time, without extrapolation to infinity) came to 111 µg·h/mL; the highest level (Cmax) was 12700 ng/mL; the half-life (usually the time in which the quantity being followed falls by half) was 222 min. The “relative cell proliferation ratio” value in the series on RA-FLS [4] (160 μg/mL) turned out to be 83.72 ± 1.41%. Moreover, the “relative cell proliferation ratio” value with RA-FLS [4] (320 μg/mL) was found to be 80.73 ± 2.14%. For the same molecule, the “H&E histology of ankle joints vs CIA group” value in series [5] was “less infiltration of inflammatory cells in the synovial tissue and no obvious bone erosion”. In addition, in [5] (P < 0.05), the “Mankin's score vs CIA group” value is “significantly lower” and the “synovitis score vs CIA group” value is “significantly lower”. Also, the “area of ankle cartilage vs CIA group” value in series [5] (saffron O-fixing green staining, Image J, P < 0.05) is given as “increased significantly”. The “serum level of TNF-α vs CIA group” value in the series with TNF-α is recorded as “significantly lower than those in the CIA group”. In the series on RA-FLS [6], the “relative cell migration ratio” value is reported as 44.69 ± 1.58%. The “dissolution rate (dissolved/released IGUR)” value in [7] is recorded as 28.65%. Moreover, the “serum level of IL-1β vs CIA group” value in the series with IL-1β was “significantly lower than those in the CIA group”. In addition, the “body weight vs CIA group” value in series [8] (13th day of administration) is reported as “significantly higher than in the CIA group”. Also, the “AI scores vs CIA group” value in series [8] (16th day of administration) is recorded as “significantly lower than in the CIA group”.
